An excerpt weighted towards active compounds, which were near 2.6% of everything screened.
TCR CD3 inh – human TCR-CD3 binding inhibition; TAMRA-labeled TCR probe fluorescence, biochemical; inhibition, % at 9.4 µM; 360,000 compounds, 0.37% hits; in the data active = inhibition above about 19%;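 also: recombinant mutant TCR 2C K166C tagged with TAMRA read by polarization; 0% = receptor in buffer alone and 100% = receptor with positive control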
SIAE primary – blocks human sialic acid acetylesterase. Q9HAT2. inhibition, % at 9.66 µM. SIAE FP-Rh probe binding, fluorescence polarization. 370,000 compounds, 0.69% hits;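 active = inhibition above a cutoff: mean of compounds within the control limits plus 3 SD of those, cut at about 17% in these data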;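 also: 0% = plate median of compound wells and 100% = probe without SIAE protein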
ABHD4 inh – ABHD4 (mouse) inhibition, primary FP screen | purified mABHD4, FP-Rh probe fluorescence polarization | inhibition, % at 8.92 µM | 370,000 compounds, 0.54% hits | AID 720543;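 active = inhibition exceeding the mean over every tested compound plus 3 SD, cut at about 30% in these data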;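 also: 0% = plate median of compound wells and 100% = S159A mutant with DMSO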
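Assay system: mouse ABHD4 enzyme, wild type / Also added: fluorescent activity-based probe FP-Rh / Doses: single nominal dose of 8.92 µM, 0.89% DMSO final / Timing: 45 min compound pre-incubation plus 60 min probe step, 25 °C / Signal: FP readout, ex 525 nm / em 598 nm / Control set: S159A mutant/DMSO as 100%, compound-well median as 0%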
PRMT1 inh – inhibitors of human PRMT1. recombinant PRMT1, activity-based probe fluorescence polarization. inhibition, % at 2.79 µM. 370,000 compounds, 1.3% hits;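 active = inhibition above about 21% made by adding two undisclosed values, limit read from the data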
HTRA1 inhibitor – inhibitors of human serine peptidase HTRA1 | 340,000 compounds, 0.5% hits | inhibition, % at 5.96 µM | recombinant HTRA1, FP-rhodamine activity-based probe, fluorescence polarization | Q92743; in the data active = inhibition above about 36%;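 also: 0% = enzyme with DMSO and 100% = wells lacking enzyme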
Target sequence (Q92743 whole entry, looked up): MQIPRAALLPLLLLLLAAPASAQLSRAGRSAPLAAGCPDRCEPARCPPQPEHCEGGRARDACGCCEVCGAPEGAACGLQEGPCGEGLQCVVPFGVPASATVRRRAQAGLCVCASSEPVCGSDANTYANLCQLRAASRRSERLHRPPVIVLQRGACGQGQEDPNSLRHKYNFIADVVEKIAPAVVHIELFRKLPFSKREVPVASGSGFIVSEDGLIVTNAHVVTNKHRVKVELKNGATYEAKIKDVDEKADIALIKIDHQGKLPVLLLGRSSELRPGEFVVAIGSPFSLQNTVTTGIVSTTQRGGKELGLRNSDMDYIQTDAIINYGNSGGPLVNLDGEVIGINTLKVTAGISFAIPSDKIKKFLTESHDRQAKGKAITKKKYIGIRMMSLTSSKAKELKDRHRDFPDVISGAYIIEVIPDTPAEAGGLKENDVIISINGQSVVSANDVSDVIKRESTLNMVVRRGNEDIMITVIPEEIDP
Starred values were filed as active, the others as inactive; nt = no result given.

SMILES | TCR CD3 inh | SIAE primary | ABHD4 inh | PRMT1 inh | HTRA1 inhibitor
C=CCN1C(=O)[C@@H](CC(=O)NCCCC)[C@]2(C(=O)OC)CCCCC=C12 | nt | 3.0 | -1.9 | -0.2 | nt
Cc1ccc2sc(NNC(=O)c3cc(-c4cccs4)nc4ccccc34)nc2c1C | -5.0 | -2.3 | 8.5 | 0.1 | nt
CS(=O)(=O)c1ccc(C(=O)NNC(=O)c2cc(-c3ccccc3)n[nH]2)cc1 | 3.6 | 3.7 | 0.9 | 23.9* | 4.0
CN1CCC(NC(=O)c2cc(-c3cccc(Br)c3)nc3ccccc23)CC1 | -8.7 | -13.9 | 1.9 | 2.0 | 1.8
Cc1ccc(S(=O)(=O)NN2C(=O)/C(=C/c3ccc(C(=O)O)cc3)SC2=S)cc1 | 0.1 | -2.1 | -11.5 | 22.0* | -1.1
NC(=S)c1ccc[n+]([O-])c1 | -2.9 | -1.7 | 3.1 | 59.1* | -3.0
O=C(NCCSc1ccccn1)c1ccc(Cl)cc1 | 0.4 | -1.3 | 0.0 | 3.5 | -0.1
NNC(=O)C1C(O)CCC2CN3CCc4c([nH]c5ccccc45)C3CC21 (stereo unspecified) | -2.1 | 2.6 | 2.5 | 22.0* | 4.0
CC(C)CC(C(=O)Nc1oc(-c2ccco2)c(-c2ccco2)c1C#N)N1C(=O)c2ccccc2C1=O (stereo unspecified) | -3.5 | -7.5 | 21.6 | 24.7* | -2.7
O=C(Nc1ccc(S(=O)(=O)Nc2ncccn2)cc1)C1=COCCO1 | 2.3 | -0.3 | -6.3 | 21.9* | 0.2
CCOC(=O)c1sc2ccc(S(=O)(=O)N3CC(C)CC(C)C3)cc2c1N (stereo unspecified) | 0.4 | 4.5 | 5.1 | 21.3* | -1.6
Cc1ccc(F)c(NC(=O)c2c(-c3ccccc3)noc2C)c1 | 4.1 | -0.1 | 0.1 | 2.6 | -5.5
CCC[C@@H](CN1CCC[C@H]1CN1C(N)=NC[C@@H]1Cc1ccccc1)N1C[C@@H]([C@H](C)CC)N(CCCC2CCCC2)C1=N | nt | nt | nt | nt | 5.5
COc1ccc(N2C(=O)CC(Cc3ccc(Br)cc3)C2=O)cc1 (stereo unspecified) | 5.9 | 5.5 | -6.0 | -3.8 | -5.5
CCN(CC)C(=O)C1=C(C)N(CCC2=CCCCC2)C(=O)C(CC(=O)NCCCN(C)C)C1 (stereo unspecified) | 4.9 | 0.1 | 1.4 | 1.2 | 7.5
COc1ccc(C(=O)CSc2nnc(-c3ccco3)n2C)cc1 | -3.4 | 8.9 | -4.5 | 24.4* | -0.4
COc1cccc(CNC(=O)C23CN(Cc4ccccc4)CC2C(c2ccc([N+](=O)[O-])cc2)=NO3)c1 (stereo unspecified) | 6.3 | -0.4 | 2.6 | 6.1 | -13.0
O=C(O)c1cccc(NC(=O)c2cccc(S(=O)(=O)Nc3cccc([N+](=O)[O-])c3)c2)c1 | -4.8 | -9.4 | -9.4 | 3.8 | -0.9
O=c1c(Br)ccc(Br)cc1Br | -1.0 | 4.2 | 11.6 | 61.6* | 12.0
COc1cc2c(cc1OC)/C(=C/C(=O)N1CCOCC1)NC(C)(C)C2 | 4.5 | 0.7 | 0.1 | 20.9 | nt
S=c1[nH]nc(Cc2ccc(Br)cc2)n1/N=C/c1ccc(Cl)cc1 | 0.3 | 3.2 | -1.1 | 22.1* | -16.3
Cc1ccc(-n2nc3cc(C)c(N)cc3n2)cc1 | -0.4 | 10.8 | 11.4 | 3.1 | -16.6
Cc1nn(C(C)C(=O)NC2C(=O)N3C(C(=O)O)=C(CSc4nnnn4C)CSC23)cc1Cl (stereo unspecified) | -2.7 | 0.1 | 3.5 | 24.0* | -1.3
CCN(CC(=O)Nc1c(F)cccc1F)C(=O)CC1CCCCC1 | 7.1 | 8.9 | -3.2 | -3.9 | -1.1
O=C(CC[C@H]1O[C@@H](n2ccc(=O)[nH]c2=O)[C@H](O)[C@@H]1O)N[C@H](Cc1ccccc1)C(=O)NCc1ccc2c(c1)OCO2 | 1.6 | 9.6 | -4.2 | 4.0 | nt
SMILES | TCR CD3 inh | SIAE primary | ABHD4 inh | PRMT1 inh | HTRA1 inhibitor
Brc1ccc(C2=CC(c3cccs3)n3ncnc3N2)cc1 (stereo unspecified) | 4.8 | -17.5 | -8.1 | 94.7* | -46.7
CCN1CCC(O)(/C=C/c2ccc(C(C)C)cc2)C(C(=O)/C=C/c2ccc(C(C)C)cc2)C1 (stereo unspecified) | -1.5 | 1.6 | 34.0* | 23.6* | 0.6
COc1ccc(CN2CC(=O)N3[C@H]4c5cc(C)ccc5OC[C@@H]4[C@H](c4ccccc4)[C@]3(C)C2=O)cc1 | -5.5 | -4.1 | -29.3 | 22.1* | -48.1
O=C(O)c1cccc(S(=O)(=O)Nc2ccc(-c3ccccc3)cc2)c1 | 2.8 | -5.9 | 8.4 | -6.1 | -10.0
Cc1ccc(Nc2nc3ccc(Cl)cc3n3cnnc23)cc1F | 4.1 | -5.7 | -10.4 | 3.4 | -11.6
Cc1cccc(OCc2nnc(SCC(=O)N(c3ccccc3)C3CCS(=O)(=O)C3)o2)c1 (stereo unspecified) | -1.4 | -10.7 | -7.0 | -1.3 | 2.0
NC(=O)c1sc(=S)n2c1[nH]c(=O)c1sccc12 | -2.4 | -26.0 | 6.9 | 1.6 | -2.1
CCCCCCCCN1C(=O)[C@@H](CC(=O)NCc2ccc(OC)c(OC)c2)C[C@@]2(C(=O)OC)C1=C[C@H](C(C)(C)C)O[C@@H]2C | -3.0 | -5.6 | -0.5 | 4.7 | nt
O=S(=O)(Nc1ccc(O)c2ccccc12)c1cccs1 | 3.7 | 5.1 | 46.4* | 15.8 | 24.4
CC1(C(=O)NCc2cccc(C(F)(F)F)c2)CCN1Cc1ccc(-c2ccccc2)o1 (stereo unspecified) | 2.2 | -5.2 | -11.0 | 22.5* | nt
O=C(COC(=O)CNC(=O)c1ccc(Cl)cc1Cl)NCc1ccco1 | -15.7 | -1.6 | -3.5 | -0.1 | 3.8
CC(=O)NNc1nc2ccccc2s1 | -1.0 | 6.9 | 11.0 | 3.1 | 2.5
COC(=O)CCC(=O)Nc1sc(Cc2ccccc2)c(C)c1C(N)=O | -1.6 | -1.6 | 3.0 | 24.3* | -0.2
CC(=O)Nc1ccc(SCC(=O)c2ccc(Br)s2)cc1 | 2.9 | 3.6 | -2.1 | 62.6* | -10.2
CC(CCc1ccccc1)NC(=O)CN1CCN(c2ccc(O)cc2)CC1 (stereo unspecified) | 0.0 | 2.7 | 21.2 | 22.5* | 4.3
O=C(Nc1cccc(C(F)(F)F)c1)c1ccc2nc(-c3ccco3)c(-c3ccco3)nc2c1 | -6.8 | -1.9 | 8.6 | 3.1 | 67.1*
O=C(CCCc1nc2ccccc2s1)N1CCN(c2ccccc2)CC1 | 8.0 | 4.4 | 0.7 | 23.3* | -0.9
COc1ccccc1OCCNC(=O)CN1C(=O)NC2(CCCCC2)C1=O | 1.7 | 5.3 | 2.5 | -2.4 | 8.9
CC(=O)Nc1ccc(S(=O)(=O)NNc2cccc(C)c2)cc1 | 0.1 | 9.3 | 11.1 | 22.7* | 3.2
CCOC(=O)c1c(C)[nH]c(C(=O)OCC(=O)N(C)CC(=O)Nc2ccccc2Cl)c1C | 2.6 | 2.0 | -5.8 | 11.2 | -9.3
Cc1ccc(S(=O)(=O)CCSc2cccc(C(=O)Nc3ccccc3C(=O)O)c2)cc1 | 5.2 | -32.2 | -56.1 | 77.3* | -8.9
Oc1ccc(C2CNCc3sccc32)cc1O (stereo unspecified) | -1.8 | 11.8 | 24.3 | 45.8* | 27.2
